Test results as given in PMC5552226 (EBioMedicine, 2017).

Experiments:
[1] = sublingual, male volunteers; ref De Groot et al., 1995; cited from earlier work
[2] = Plasma oxytocin pharmacokinetics, phase 1 single-dose study; format: in vivo, human
Safety and tolerability = format: in vivo, human; settings: IM 10 IU (17 μg); N = 16
Method in brief: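 Healthy female volunteers in a single-centre, single-blind, fixed-sequence phase 1 study received a single IM dose of test compound, 10 IU, alongside inhaled dosing sessions. Adverse events and serious adverse events were recorded throughout the study. Spirometry, clinical laboratory tests, vital signs, ECG intervals, physical examination and cardiac telemetry were checked at set post-dose times. Follow-up visit 7–21 days after the last inhaled dose. Data were summarised descriptively.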

[3] = female, human, plasma, im, 10 IU

Question: For oxytocin [sublingual oxytocin], which absorption half-life [1] is on record?
Answer: long absorption half-life

Question: What about the bioavailability [1] of the same compound?
Answer: poor bioavailability

Question: What about the lag time [1] of the same compound?
Answer: long lag time

Question: With `CC[C@H](C)[C@@H]1NC(=O)[C@H](Cc2ccc(O)cc2)NC(=O)[C@@H](N)CSSC[C@@H](C(=O)N2CCC[C@H]2C(=O)N[C@@H](CC(C)C)C(=O)NCC(N)=O)NC(=O)[C@H](CC(N)=O)NC(=O)[C@H](CCC(N)=O)NC1=O` [IM oxytocin, oxytocin] as the compound, how does the “subjects in whom plasma oxytocin remained quantifiable up to 4 h” value ([2]; IM 10 IU, LLQ 2 pg/mL) read?
Answer: 5/16

Question: And the “AUC(0–3 h), adjusted geometric mean” value ([2]; IM 10 IU, plasma, mixed-effect model, PK population)?
Answer: 0.12761 ng·h/mL

Question: What about the AUC(0-t) [2, 3] of the same compound?
Answer: 0.12 ng·h/mL

Question: What about the Cmax [2, 3] of the same compound?
Answer: 0.19 ng/mL

Question: And the half-life [2, 3]?
Answer: 38.4 min

Question: What about the level at 0.5 h [2, 3] of the same compound?
Answer: 0.0822 ng/mL

Question: What about the tmax [2, 3] of the same compound?
Answer: 10.2 min

Question: And the tmax ([2]; following IM administration (10 IU), plasma)?
Answer: ~ 10 min

Question: And the “AE that led to discontinuation of study drug or withdrawal from the study, number of subjects” value (Safety and tolerability)?
Answer: 0

Question: And the “Deaths, number of AEs” value (Safety and tolerability)?
Answer: 0

Question: What about the “Deaths, number of subjects” value (Safety and tolerability) of the same compound?
Answer: 0

Question: What about the “Headache (drug-related), number of AEs” value (Safety and tolerability) of the same compound?
Answer: 1

Question: And the “Led to discontinuation of study drug or withdrawal from the study, number of AEs” value (Safety and tolerability)?
Answer: 0

Question: And the “Non-fatal SAEs, number of subjects” value (Safety and tolerability)?
Answer: 0
